Data published in ChEMBL document CHEMBL3525985, “Regiospecificity and stereospecificity of human UDP-glucuronosyltransferases in the glucuronidation of estriol, 16-epiestriol, 17-epiestriol, and 13-epiestradiol” (Drug Metab Dispos, 2013).

What was measured:
[1] = biological target: T1, UDP-glucuronosyltransferase 2B7 (Homo sapiens, UniProt P16662); assay: Drug level assessed as recombinant human C-terminal His-tagged UGT2B7-mediated compound formation from 200 uM 17-epiestriol after 15 to 60 mins by HPLC analysis in presence of UDPGA; type: ADME; settings: recombinant enzyme
T1 sequence (P16662 whole entry): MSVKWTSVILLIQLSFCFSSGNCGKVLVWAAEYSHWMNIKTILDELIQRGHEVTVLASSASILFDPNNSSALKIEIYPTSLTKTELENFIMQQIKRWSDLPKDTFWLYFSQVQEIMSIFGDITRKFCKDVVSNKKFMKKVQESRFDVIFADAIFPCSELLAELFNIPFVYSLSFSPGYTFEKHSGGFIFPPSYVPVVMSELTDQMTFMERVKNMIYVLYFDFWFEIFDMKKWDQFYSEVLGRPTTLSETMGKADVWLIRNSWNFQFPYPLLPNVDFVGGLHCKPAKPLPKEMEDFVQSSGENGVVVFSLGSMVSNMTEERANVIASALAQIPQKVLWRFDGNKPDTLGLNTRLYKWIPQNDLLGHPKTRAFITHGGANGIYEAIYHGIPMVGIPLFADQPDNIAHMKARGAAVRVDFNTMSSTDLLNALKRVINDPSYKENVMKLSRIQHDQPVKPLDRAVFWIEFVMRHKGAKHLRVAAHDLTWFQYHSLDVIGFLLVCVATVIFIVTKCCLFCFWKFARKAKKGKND
In short: (§1)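 UGT-enriched insect cell membranes (5 or 50 µg) in 50 mM phosphate pH 7.4, 10 mM MgCl2, 5 mM UDPGA; substrate 200 µM in DMSO (10% final); 15–60 min at 37°C; stopped with perchloric acid, on ice, centrifuged; glucuronides resolved by HPLC. Triplicates, no-UDPGA controls; rates normalized to relative UGT expression; substrate consumption ≤10%.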

[2] = tested on: C[C@]12CC[C@@H]3c4ccc(O)cc4CC[C@H]3[C@@H]1C[C@@H](O)[C@@H]2O; assay: Drug metabolism assessed as human UGT1A10 F93G mutant-mediated estriol-3-glucuronide formation after 15 to 60 mins by Michaelis-Menten equation analysis in presence of UDPGA; type: ADME
In short: (§2)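 UGT-enriched insect cell membranes (5 or 50 µg) were incubated with 0.2–300 µM aglycone in DMSO (10% final), 5 mM UDPGA, 10 mM MgCl2 and 50 mM phosphate pH 7.4 at 37°C. Reactions were stopped with perchloric acid and glucuronides measured by HPLC. Assays were in triplicate with substrate consumption ≤10%, rates normalized to relative UGT expression, and kinetics fitted to Michaelis-Menten.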

[3] = tested on: [H][C@@]12CCc3cc(O)ccc3[C@@]1([H])CC[C@]1(C)[C@H](O)[C@H](O)C[C@@]21[H]; assay: Drug metabolism assessed as human UGT1A10 F93G mutant-mediated 17-epiestriol-3-glucuronide formation after 15 to 60 mins by Michaelis-Menten equation analysis in presence of UDPGA; type: ADME; in short: as §2
[4] = tested on: C[C@]12CC[C@@H]3c4ccc(O)cc4CC[C@H]3[C@@H]1C[C@H](O)[C@@H]2O; assay: Drug metabolism assessed as human UGT1A10 F93G mutant-mediated 16-epiestriol-3-glucuronide formation after 15 to 60 mins by Michaelis-Menten equation analysis in presence of UDPGA; type: ADME; in short: as §2
[5] = biological target: T2, UDP-glucuronosyltransferase 1A10 (Homo sapiens, UniProt Q9HAW8); assay: Drug level assessed as recombinant human C-terminal His-tagged UGT1A10-mediated compound formation from 200 uM estriol after 15 to 60 mins by […] analysis in presence of UDPGA; type: ADME; settings: recombinant enzyme; in short: as §1
T2 sequence (Q9HAW8 whole entry): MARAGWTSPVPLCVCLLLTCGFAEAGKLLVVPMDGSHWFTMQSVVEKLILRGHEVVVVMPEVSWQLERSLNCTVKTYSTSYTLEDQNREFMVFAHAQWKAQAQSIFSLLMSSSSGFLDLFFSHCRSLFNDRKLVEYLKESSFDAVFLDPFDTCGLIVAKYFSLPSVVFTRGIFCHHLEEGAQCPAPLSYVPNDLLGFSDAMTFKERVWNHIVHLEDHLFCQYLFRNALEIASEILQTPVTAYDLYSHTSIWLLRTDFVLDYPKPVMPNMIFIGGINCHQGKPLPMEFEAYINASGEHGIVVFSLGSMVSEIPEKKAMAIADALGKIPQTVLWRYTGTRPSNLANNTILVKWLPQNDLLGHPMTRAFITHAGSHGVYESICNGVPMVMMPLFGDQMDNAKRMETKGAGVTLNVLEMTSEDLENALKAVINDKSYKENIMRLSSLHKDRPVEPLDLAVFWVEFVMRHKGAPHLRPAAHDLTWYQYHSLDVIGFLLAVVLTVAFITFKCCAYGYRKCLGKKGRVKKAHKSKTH

[6] = biological target: T1, UDP-glucuronosyltransferase 2B7; assay: Drug level assessed as recombinant human C-terminal His-tagged UGT2B7-mediated compound formation from 4 mg 17-epiestriol after 5 hrs by NMR spectroscopic analysis in presence of UDPGA; type: ADME; settings: recombinant enzyme
In short: (§3)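 Preparative biosynthesis: 4 mg 17-epiestriol or 8 mg 16-epiestriol with UGT2B7-enriched insect cell homogenate in 50 mM phosphate pH 7.4, 10 mM MgCl2, 50 mM UDPGA, 10% DMSO. Glucuronides fractionated by HPLC (0.1% HCOOH replacing phosphate, UV 280 nm), concentrated, lyophilized, then examined by NMR.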

[7] = biological target: T2, UDP-glucuronosyltransferase 1A10; assay: Drug level assessed as recombinant human C-terminal His-tagged UGT1A10-mediated compound formation from 200 uM 16-epiestriol after 15 to 60 mins by […] analysis in presence of UDPGA; type: ADME; settings: recombinant enzyme; in short: as §1
[8] = biological target: T1, UDP-glucuronosyltransferase 2B7; assay: Drug level assessed as recombinant human C-terminal His-tagged UGT2B7-mediated compound formation from 8 mg 16-epiestriol after 5 hrs by NMR spectroscopic analysis in presence of UDPGA; type: ADME; settings: recombinant enzyme; in short: as §3
UGT2A2 (Homo sapiens) = assay: Drug level assessed as recombinant human C-terminal His-tagged UGT2A2-mediated compound formation from at 200 uM 13-epiestradiol after 15 to 60 mins by HPLC analysis in presence of UDPGA; settings: recombinant enzyme
[9] = substrate: C[C@]12CC[C@@H]3c4ccc(O)cc4CC[C@H]3[C@@H]1C[C@@H](O)[C@@H]2O; assay: Drug metabolism assessed as recombinant human C-terminal His-tagged UGT1A10-mediated estriol-3-glucuronide formation after 15 to 60 mins by Michaelis-Menten equation analysis in presence of UDPGA; type: ADME
In short: (§4)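 For kinetics, the aglycone ranged from 0.2 to 300 μM in DMSO (10% final) with 5 mM UDPGA, 10 mM MgCl₂ and 50 mM phosphate pH 7.4. Enzyme was UGT-enriched insect cell membranes. Incubation was 15–60 min at 37°C, in triplicate, keeping substrate consumption ≤10%. Products were measured by HPLC and fitted to Michaelis-Menten. Rates were normalized to expression level.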

[10] = substrate: [H][C@@]12CCc3cc(O)ccc3[C@@]1([H])CC[C@]1(C)[C@H](O)[C@H](O)C[C@@]21[H]; assay: Drug metabolism assessed as recombinant human C-terminal His-tagged UGT1A10-mediated 17-epiestriol-3-glucuronide formation after 15 to 60 mins by Michaelis-Menten equation analysis in presence of UDPGA; type: ADME; in short: as §2
[11] = substrate: C[C@]12CC[C@@H]3c4ccc(O)cc4CC[C@H]3[C@@H]1C[C@H](O)[C@@H]2O; assay: Drug metabolism assessed as recombinant human C-terminal His-tagged UGT1A10-mediated 16-epiestriol-3-glucuronide formation after 15 to 60 mins by Michaelis-Menten equation analysis in presence of UDPGA; type: ADME; in short: as §4
[12] = substrate: C[C@]12CC[C@@H]3c4ccc(O)cc4CC[C@H]3[C@@H]1C[C@@H](O)[C@@H]2O; assay: Drug metabolism assessed as recombinant human C-terminal His-tagged UGT2B7-mediated estriol-16-glucuronide formation after 15 to 60 mins by Michaelis-Menten equation analysis in presence of UDPGA; type: ADME
In short: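 Kinetics with His-tagged UGT-enriched insect-cell membranes (5 or 50 µg): aglycone 0.2–300 µM in 10% DMSO, 5 mM UDPGA, 10 mM MgCl₂, 50 mM phosphate pH 7.4, 15–60 min at 37°C. Substrate consumption kept at or below 10%. Glucuronides quantified by HPLC in triplicate, rates normalized to expression, and data fitted to Michaelis-Menten.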

[13] = substrate: C[C@]12CC[C@@H]3c4ccc(O)cc4CC[C@H]3[C@@H]1C[C@H](O)[C@@H]2O; assay: Drug metabolism assessed as recombinant human C-terminal His-tagged UGT2B7-mediated 16-epiestriol-16-glucuronide formation after 15 to 60 mins by Michaelis-Menten equation analysis in presence of UDPGA; type: ADME; in short: as §4
[14] = substrate: [H][C@@]12CCc3cc(O)ccc3[C@@]1([H])CC[C@]1(C)[C@H](O)[C@H](O)C[C@@]21[H]; assay: Drug metabolism assessed as recombinant human C-terminal His-tagged UGT2B7-mediated 17-epiestriol-16-glucuronide formation after 15 to 60 mins by Michaelis-Menten equation analysis in presence of UDPGA; type: ADME; in short: as §2

Q: `C[C@]12CC[C@@H]3c4ccc(O[C@@H]5O[C@H](C(=O)O)[C@@H](O)[C@H](O)[C@H]5O)cc4CC[C@H]3[C@@H]1C[C@@H](O)[C@H]2O` was tested. Which Drug metabolism [1] did it give?
A: metabolite_detected

Q: How did the Km [2] turn out when “UDP-glucuronosyltransferase 1A10 (Homo sapiens; F93G)” was run?
A: 230 µM

Q: What about the Vmax [2] of the same molecule?
A: 0.00754 µmol/min/mg

Q: And the Km [3]?
A: 51.1 µM

Q: What about the Vmax [3] of the same molecule?
A: 0.00571 µmol/min/mg

Q: And the Km [4]?
A: 186 µM

Q: What about the Vmax [4] of the same molecule?
A: 0.00225 µmol/min/mg

Q: For `C[C@]12CC[C@@H]3c4ccc(O)cc4CC[C@H]3[C@@H]1C[C@@H](O[C@@H]1O[C@H](C(=O)O)[C@@H](O)[C@H](O)[C@H]1O)[C@@H]2O`, which Drug metabolism [5] is on record?
A: metabolite_detected

Q: For `C[C@]12CC[C@@H]3c4ccc(O)cc4CC[C@H]3[C@@H]1C[C@@H](O[C@@H]1O[C@H](C(=O)O)[C@@H](O)[C@H](O)[C@H]1O)[C@H]2O`, which Drug metabolism [1] is on record?
A: metabolite_not_detected

Q: For `C[C@]12CC[C@@H]3c4ccc(O)cc4CC[C@H]3[C@@H]1C[C@@H](O)[C@H]2O[C@@H]1O[C@H](C(=O)O)[C@@H](O)[C@H](O)[C@H]1O`, which Drug metabolism [6] is on record?
A: metabolite_detected

Q: What about the Drug metabolism [1] of the same molecule?
A: metabolite_detected

Q: With `C[C@]12CC[C@@H]3c4ccc(O[C@@H]5O[C@H](C(=O)O)[C@@H](O)[C@H](O)[C@H]5O)cc4CC[C@H]3[C@@H]1C[C@@H](O)[C@@H]2O` as the molecule, how does the Drug metabolism [5] read?
A: metabolite_detected

Q: `C[C@]12CC[C@@H]3c4ccc(O)cc4CC[C@H]3[C@@H]1C[C@H](O)[C@@H]2O[C@@H]1O[C@H](C(=O)O)[C@@H](O)[C@H](O)[C@H]1O` was tested. Which Drug metabolism [7] did it give?
A: metabolite_detected

Q: What about the Drug metabolism [8] of the same molecule?
A: metabolite_detected

Q: With `C[C@]12CC[C@@H]3c4ccc(O)cc4CC[C@H]3[C@@H]1C[C@@H](O)[C@@H]2O[C@@H]1O[C@H](C(=O)O)[C@@H](O)[C@H](O)[C@H]1O` as the molecule, how does the Drug metabolism [5] read?
A: metabolite_detected

Q: For `C[C@@]12CC[C@@H]3c4ccc(O)cc4CC[C@H]3[C@@H]1CC[C@@H]2O[C@@H]1O[C@H](C(=O)O)[C@@H](O)[C@H](O)[C@H]1O`, which Drug metabolism (UGT2A2 (Homo sapiens)) is on record?
A: metabolite_detected

Q: `C[C@]12CC[C@@H]3c4ccc(O)cc4CC[C@H]3[C@@H]1C[C@H](O[C@@H]1O[C@H](C(=O)O)[C@@H](O)[C@H](O)[C@H]1O)[C@@H]2O` was tested. Which Drug metabolism [7] did it give?
A: metabolite_detected

Q: And the Drug metabolism [8]?
A: metabolite_detected

Q: `C[C@]12CC[C@@H]3c4ccc(O[C@@H]5O[C@H](C(=O)O)[C@@H](O)[C@H](O)[C@H]5O)cc4CC[C@H]3[C@@H]1C[C@H](O)[C@@H]2O` was tested. Which Drug metabolism [7] did it give?
A: metabolite_detected

B1: UDP-glucuronosyltransferase 1A10 (Homo sapiens) (protein)
chain: T2 sequence (Q9HAW8 whole entry)
Q: Which results are given for B1?
A: Km [9]: 68.4 µM; Vmax [9]: 0.0012 µmol/min/mg; Km [10]: 337 µM; Vmax [10]: 0.000958 µmol/min/mg; Km [11]: 59.8 µM; Vmax [11]: 0.0077 µmol/min/mg

B2: UDP-glucuronosyltransferase 2B7 (Homo sapiens) (protein)
chain: T1 sequence (P16662 whole entry)
Q: Which Km [12] does the source give for B2 here?
A: 10.3 µM

Q: What about the Vmax [12] of the same molecule?
A: 0.00151 µmol/min/mg

Q: What about the Km [13] of the same molecule?
A: 38.4 µM

Q: And the Vmax [13]?
A: 0.00387 µmol/min/mg

Q: And the Km [14]?
A: 0.6 µM

Q: What about the Vmax [14] of the same molecule?
A: 0.00082 µmol/min/mg
